Measured values: ChEMBL document CHEMBL1806449, “A class of Trp-Trp-AA-OBzl: Synthesis, in vitro anti-proliferation/in vivo anti-tumor evaluation, intercalation-mechanism investigation and 3D QSAR analysis” (Eur J Med Chem, 2011)
Peptide text beside a SMILES is read from it. * marks the point of attachment. OBn = c1ccc(CO*)cc1

Tests used:
CCRF S-180 [1] = test: Antiproliferative activity against mouse S180 cells after 48 hrs by MTT assay; type: functional, cell-based; settings: CCRF S-180, 48 h
Mus musculus [2] = test: Toxicity in ICR mouse xenografted with mouse S180 cells assessed as increase in body weight at 8.9 umol/kg; type: organism-based, CCRF S-180; settings: in vivo
Outline: (§1)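 S180-bearing male ICR mice (10–12 weeks; 1×10^7 cells s.c. right oxter; 12 per group), daily i.p. 8.9 µmol/kg for seven days starting 24 h after implantation; NS, cytarabine and doxorubicin controls; liver, brain, kidney weights, spleen index and body-weight gain recorded.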

Mus musculus [3] = test: Acute toxicity in ICR mouse assessed as mortality at 500 mg/kg, ip administered qd for 7 days; type: organism-based; parameters: dose 500 mg/kg, route intraperitoneal; settings: in vivo, 168 h
Mus musculus [4] = test: Acute toxicity in ICR mouse assessed as tremors at 500 mg/kg, ip administered qd for 7 days; type: organism-based; parameters: dose 500 mg/kg, route intraperitoneal; settings: in vivo, 168 h
Mus musculus [5] = test: Toxicity in ICR mouse xenografted with mouse S180 cells assessed as effect on kidney weight at 8.9 umol/kg; type: organism-based, CCRF S-180; settings: in vivo; outline: as §1
Mus musculus [6] = test: Acute toxicity in ICR mouse assessed as tetanus at 500 mg/kg, ip administered qd for 7 days; type: organism-based; parameters: dose 500 mg/kg, route intraperitoneal; settings: in vivo, 168 h
K562 = test: Antiproliferative activity against human K562 cells after 48 hrs by MTT assay; type: functional, cell-based; settings: K562, 48 h
Mus musculus [7] = test: Acute toxicity in ICR mouse assessed as supination at 500 mg/kg, ip administered qd for 7 days; type: organism-based; parameters: dose 500 mg/kg, route intraperitoneal; settings: in vivo, 168 h
HepG2 = test: Antiproliferative activity against human HepG2 cells after 48 hrs by MTT assay; type: functional, cell-based; settings: HepG2, 48 h
H22 = test: Antiproliferative activity against mouse H22 cells after 48 hrs by MTT assay; type: functional, cell-based; settings: H22, 48 h
Mus musculus [8] = test: Acute toxicity in ICR mouse assessed as jumping at 500 mg/kg, ip administered qd for 7 days; type: organism-based; parameters: dose 500 mg/kg, route intraperitoneal; settings: in vivo, 168 h
Mus musculus [9] = test: Toxicity in ICR mouse xenografted with mouse S180 cells assessed as effect on brain weight at 8.9 umol/kg; type: organism-based, CCRF S-180; settings: in vivo; outline: as §1
Mus musculus [10] = test: Toxicity in ICR mouse xenografted with mouse S180 cells assessed as effect on liver weight at 8.9 umol/kg; type: organism-based, CCRF S-180; settings: in vivo; outline: as §1
CCRF S-180 [11] = test: Antitumor activity against mouse S180 cells xenografted in ICR mouse assessed as tumor growth inhibition at 8.9 umol/kg, ip administered 1 day after tumor inoculation qd for 7 days; type: functional; settings: CCRF S-180, ip, read-out: GI
Outline: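 Male ICR mice 10–12 weeks; S180 from ascites serially transplanted weekly; 1×10^7 viable cells in 0.2 ml NS implanted s.c. at right oxter; 24 h later randomized (10 per group); daily i.p. 8.9, 0.89 or 0.089 µmol/kg/day in 0.2 ml NS, 7 days; NS and cytarabine controls; sacrificed 24 h after last dose; inhibition % = [1−(Tw/Cw)]×100.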

[12] = Acute toxicity in ip dosed ICR mouse assessed as lethal dose; type: organism-based; settings: in vivo
Outline: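 Male ICR mice, 24 weeks old, got a single i.p. injection of 500 mg/kg in 0.2 ml NS (normal saline). They were watched for 7 days for neurotoxic behaviour (tremor, twitch, jumping, tetanus, supination) and for death.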

Mus musculus [13] = test: Acute toxicity in ICR mouse assessed as apparent changes in any organ at 500 mg/kg, ip administered qd for 7 days; type: organism-based; parameters: dose 500 mg/kg, route intraperitoneal; settings: in vivo, 168 h
B16 = test: Antiproliferative activity against mouse B16 cells after 48 hrs by MTT assay; type: functional, cell-based; settings: B16, 48 h
Mus musculus [14] = test: Toxicity in ICR mouse xenografted with mouse S180 cells assessed as increase in spleen index at 8.9 umol/kg; type: organism-based, CCRF S-180; settings: in vivo; outline: as §1
Mus musculus [15] = test: Acute toxicity in ICR mouse assessed as twitch at 500 mg/kg, ip administered qd for 7 days; type: organism-based; parameters: dose 500 mg/kg, route intraperitoneal; settings: in vivo, 168 h

Structure (SMILES)	IC50 (CCRF S-180 [1]) [µM]	Activity (Mus musculus [2]) [g]	Activity (Mus musculus [3])	Activity (Mus musculus [4])	Activity (Mus musculus [5]) [g]	Activity (Mus musculus [6])	IC50 (K562) [µM]	Activity (Mus musculus [7])	IC50 (HepG2) [µM]	IC50 (H22) [µM]	Activity (Mus musculus [8])	Activity (Mus musculus [9]) [g]	Activity (Mus musculus [10]) [g]	inhibition in vivo at 8.9 µmol/kg (CCRF S-180 [11]) [%]	LD50 [12] [mg/kg]	Activity (Mus musculus [13])	IC50 (B16) [µM]	Activity (Mus musculus [14])	Activity (Mus musculus [15])
C[C@H](NC(=O)[C@H](Cc1c[nH]c2ccccc12)NC(=O)[C@@H](N)Cc1c[nH]c2ccccc12)C(=O)OCc1ccccc1 (H-Trp-Trp-Ala-OBn)	18.5	9.5	Non-toxic	Non-toxic	0.16	Non-toxic	18.4	Non-toxic	20.1	20.8	Non-toxic	0.27	1.77	50	> 500	Non-toxic	23	7.59	Non-toxic
NC(=O)C[C@H](NC(=O)[C@H](Cc1c[nH]c2ccccc12)NC(=O)[C@@H](N)Cc1c[nH]c2ccccc12)C(=O)OCc1ccccc1 (H-Trp-Trp-Asn-OBn)	15.5	9.96	Non-toxic	Non-toxic	0.16	Non-toxic	16.3	Non-toxic	17.9	18.7	Non-toxic	0.27	1.82	50.6	> 500	Non-toxic	21.3	7.81	Non-toxic
NC(=O)CC[C@H](NC(=O)[C@H](Cc1c[nH]c2ccccc12)NC(=O)[C@@H](N)Cc1c[nH]c2ccccc12)C(=O)OCc1ccccc1 (H-Trp-Trp-Gln-OBn)	8.74	9.89	Non-toxic	Non-toxic	0.16	Non-toxic	8.86	Non-toxic	10.2	10.7	Non-toxic	0.27	1.81	72	> 500	Non-toxic	12	7.96	Non-toxic
N[C@@H](Cc1c[nH]c2ccccc12)C(=O)N[C@@H](Cc1c[nH]c2ccccc12)C(=O)N[C@@H](CCC(=O)O)C(=O)OCc1ccccc1 (H-Trp-Trp-Glu-OBn)	13.4	9.94	Non-toxic	Non-toxic	0.17	Non-toxic	11	Non-toxic	21	13.7	Non-toxic	0.27	1.86	55.3	> 500	Non-toxic	20.8	7.92	Non-toxic
N[C@@H](Cc1c[nH]c2ccccc12)C(=O)N[C@@H](Cc1c[nH]c2ccccc12)C(=O)NCC(=O)OCc1ccccc1 (H-Trp-Trp-Gly-OBn)	19.5	9.77	Non-toxic	Non-toxic	0.16	Non-toxic	16.2	Non-toxic	17.8	22.4	Non-toxic	0.27	1.8	56.6	> 500	Non-toxic	24.3	8.11	Non-toxic
N[C@@H](Cc1c[nH]c2ccccc12)C(=O)N[C@@H](Cc1c[nH]c2ccccc12)C(=O)N[C@@H](Cc1cnc[nH]1)C(=O)OCc1ccccc1 (H-Trp-Trp-His-OBn)	26.5	10.04	Non-toxic	Non-toxic	0.16	Non-toxic	25.3	Non-toxic	27.3	27	Non-toxic	0.28	1.78	30.7	> 500	Non-toxic	31.7	8.34	Non-toxic
CC[C@H](C)[C@H](NC(=O)[C@H](Cc1c[nH]c2ccccc12)NC(=O)[C@@H](N)Cc1c[nH]c2ccccc12)C(=O)OCc1ccccc1 (H-Trp-Trp-Ile-OBn)	19.2	9.8	Non-toxic	Non-toxic	0.17	Non-toxic	19.4	Non-toxic	22.2	21.7	Non-toxic	0.28	1.85	51.5	> 500	Non-toxic	25.9	8.12	Non-toxic
CC(C)C[C@H](NC(=O)[C@H](Cc1c[nH]c2ccccc12)NC(=O)[C@@H](N)Cc1c[nH]c2ccccc12)C(=O)OCc1ccccc1 (H-Trp-Trp-Leu-OBn)	118	8.4	–	–	0.16	–	116	–	123	121	–	0.26	1.7	3.29	–	–	124	7.45	–
N[C@@H](Cc1c[nH]c2ccccc12)C(=O)N[C@@H](Cc1c[nH]c2ccccc12)C(=O)N[C@@H](Cc1c[nH]c2ccccc12)C(=O)OCc1ccccc1 (H-Trp-Trp-Trp-OBn)	115	8.71	–	–	0.16	–	125	–	154	98.1	–	0.29	1.78	19.1	–	–	157	7.75	–
